Assay results from ChEMBL document CHEMBL1130336, “Polyanion inhibitors of human immunodeficiency virus and other viruses. 6. Micelle-like anti-HIV polyanionic compounds based on a carbohydrate core” (J Med Chem, 1997).

Assays:
CEM-4 [1] = test: Concentration required to reduce the viability of uninfected CEM-4 cells by 50%; type: functional; details: Homo sapiens
Outline: (§1)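 Cytotoxicity in uninfected CEM-4 or MT-4 cells, measured as inhibition of cell growth. The value is the concentration that lowers viability by 50%.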

CEM-4 [2] = test: Inhibitory concentration required to inhibit HIV-induced cytopathicity in CEM-4 cells by 50%; type: functional, cell-based; details: Homo sapiens
Outline: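 CEM-4 cells infected with HIV-1 (strain HTLV-III_B/LAI). The end point is 50% inhibition of HIV-induced cytopathicity.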

E6SM [3] = test: Concentration required to cause a microscopically detectable alteration of normal E6SM cell morphology; type: functional, cell-based; details: Homo sapiens, read-out: IC50
Outline: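 Minimum cytotoxic concentration, read microscopically as the level that causes a detectable alteration of normal cell morphology.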

E6SM [4] = test: Concentration required to reduce herpes simplex virus-1TK( B2006) inducted cytopathicity by 50% (E6SM cells); type: functional, cell-based; details: Homo sapiens
Outline: (§2)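 Virus was added in the presence of compound, and the cells were incubated until cytopathic effect was scored. The value is the concentration that reduces virus-induced CPE by 50%.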

E6SM [5] = test: Concentration required to reduce herpes simplex virus-1TK (F) inducted cytopathicity by 50% (E6SM cells); type: functional, cell-based; details: Homo sapiens; outline: as §2
E6SM [6] = test: Concentration required to reduce herpes simplex virus-1TK (KOS) inducted cytopathicity by 50% (E6SM cells); type: functional, cell-based; details: Homo sapiens; outline: as §2
E6SM [7] = test: Concentration required to reduce herpes simplex virus-1TK (McIntyre) inducted cytopathicity by 50% (E6SM cells); type: functional, cell-based; details: Homo sapiens; outline: as §2
E6SM [8] = test: Concentration required to reduce herpes simplex virus-1TK (VMW1837) inducted cytopathicity by 50% (E6SM cells); type: functional, cell-based; details: Homo sapiens; outline: as §2
E6SM [9] = test: Concentration required to reduce herpes simplex virus-2(196) inducted cytopathicity by 50% (E6SM cells); type: functional, cell-based; details: Homo sapiens; outline: as §2
E6SM [10] = test: Concentration required to reduce herpes simplex virus-2(G) inducted cytopathicity by 50% (E6SM cells); type: functional, cell-based; details: Homo sapiens; outline: as §2
Vaccinia virus = test: Concentration required to reduce vaccinia virus-inducted cytopathicity by 50% (E6SM cells); type: functional, organism-based, Orthopoxvirus vaccinia; details: Orthopoxvirus vaccinia, E6SM
[11] = test system: Human immunodeficiency virus 1; test: Concentration required to inhibit by 50% human immunodeficiency virus-1 induced syncytium formation upon coculturing persistently HIV-infected HUT-78 cells with MOLT-4 cells; type: functional, organism-based; details: Human immunodeficiency virus 1, MOLT-4
Outline: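 MOLT-4 (clone 8) cells at 1 × 10^6 cells/mL, cocultured with an equal number of persistently infected HUT-78/HIV-1 or HUT-78/HIV-2 cells across a range of compound concentrations. Giant cells were counted under the microscope after 24 h of cocultivation. The value is the concentration giving 50% inhibition of syncytium formation.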

HEL [12] = test: Concentration required to inhibit HEL cell growth by 50%; type: functional, cell-based; details: Homo sapiens
HEL [13] = test: Concentration required to reduce human cytomegalo virus(AD-169) inducted cytopathicity by 50% (HEL cells); type: functional, cell-based; outline: as §2
HEL [14] = test: Concentration required to reduce human cytomegalo virus(Davis) inducted cytopathicity by 50% (HEL cells); type: functional, cell-based; outline: as §2
HeLa [15] = test: Concentration required to cause a microscopically detectable alteration of normal Hela cell morphology; type: functional, cell-based; details: Homo sapiens
HeLa [16] = test: Concentration required to reduce Coxsackie virus-inducted cytopathicity by 50% (HeLa cells); type: functional, cell-based; details: Homo sapiens
HeLa [17] = test: Concentration required to reduce polio-1 virus-inducted cytopathicity by 50% (HeLa cells); type: functional, cell-based; details: Homo sapiens
HeLa [18] = test: Concentration required to reduce vesicular stomatitis virus-inducted cytopathicity by 50% (HeLa cells); type: functional, cell-based; details: Homo sapiens
MT4 [19] = test: Concentration required to reduce the viability of uninfected MT-4 cells by 50%; type: functional; details: Homo sapiens; outline: as §1
MT4 [20] = test: Concentration required to inhibit human immunodeficiency virus-2 induced cytopathicity in MT-4 cells by 50%; type: functional, cell-based
Outline: (§3)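 MT-4 cells infected with HIV-1 (strain HTLV-III_B/LAI) or HIV-2 (strain LAV_ROD). The end point is 50% inhibition of virus-induced cytopathicity.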

Vero [21] = test: Concentration required to cause a microscopically detectable alteration of normal Vero cell morphology; type: functional, cell-based; details: Chlorocebus sabaeus
Vero [22] = test: Concentration required to reduce Coxsackie virus-inducted cytopathicity by 50% (Vero cells); type: functional, cell-based; details: Chlorocebus sabaeus
Vero [23] = test: Concentration required to reduce Junin virus-inducted cytopathicity by 50% (Vero cells); type: functional, cell-based; details: Chlorocebus sabaeus
Vero [24] = test: Concentration required to reduce forest virus-inducted cytopathicity by 50% (Vero cells); type: functional, cell-based; details: Chlorocebus sabaeus
Vero [25] = test: Concentration required to reduce Tacaribe virus-inducted cytopathicity by 50% (Vero cells); type: functional, cell-based; details: Chlorocebus sabaeus
Vero [26] = test: Concentration required to reduce parainfluenza-3 virus-inducted cytopathicity by 50% (Vero cells); type: functional, cell-based; details: Chlorocebus sabaeus
Vero [27] = test: Concentration required to reduce reovirus-1 inducted cytopathicity by 50% (Vero cells); type: functional, cell-based; details: Chlorocebus sabaeus
Vero [28] = test: Concentration required to reduce sindbis virus-inducted cytopathicity by 50% (Vero cells); type: functional, cell-based; details: Chlorocebus sabaeus
MT4 [29] = test: Concentration required to inhibit human immunodeficiency virus-1 induced cytopathicity in MT-4 cells by 50%; type: functional, cell-based; outline: as §3
E6SM [30] = test: Concentration required to reduce herpes simplex virus-2(Lyons) inducted cytopathicity by 50% (E6SM cells); type: functional, cell-based; details: Homo sapiens; outline: as §2
[31] = test system: Human immunodeficiency virus 2; test: Concentration required to inhibit by 50% human immunodeficiency virus-2 induced syncytium formation upon coculturing persistently HIV-infected HUT-78 cells with MOLT-4 cells; details: HUT-78, MOLT-4

SMILES: O=C(O)CC(SCCCOC[C@H]1O[C@@](COCCCSC(CC(=O)O)C(=O)O)(O[C@H]2O[C@H](COCCCSC(CC(=O)O)C(=O)O)[C@@H](OCCCSC(CC(=O)O)C(=O)O)[C@H](OCCCSC(CC(=O)O)C(=O)O)[C@H]2OCCCSC(CC(=O)O)C(=O)O)[C@@H](OCCCSC(CC(=O)O)C(=O)O)[C@@H]1OCCCSC(CC(=O)O)C(=O)O)C(=O)O (some centres not stated)
- CC50 (CEM-4 [1]): > 45.1 µM
- IC50 (CEM-4 [2]): 3.02 µM
- minimum cytotoxic concentration (E6SM [3]): > 181 µM
- IC50 (E6SM [4]): > 181 µM
- IC50 (E6SM [5]): > 181 µM
- IC50 (E6SM [6]): > 181 µM
- IC50 (E6SM [7]): > 181 µM
- IC50 (E6SM [8]): > 181 µM
- IC50 (E6SM [9]): > 181 µM
- IC50 (E6SM [10]): > 181 µM
- IC50 (Vaccinia virus): > 181 µM
- IC50 [11]: 22.6 µM
- IC50 (HEL [12]): > 22 µM
- IC50 (HEL [13]): > 22 µM
- IC50 (HEL [14]): > 22 µM
- IC50 (HeLa [15]): > 90 µM
- IC50 (HeLa [16]): > 90 µM
- IC50 (HeLa [17]): > 90 µM
- IC50 (HeLa [18]): > 90 µM
- CC50 (MT4 [19]): > 113 µM
- IC50 (MT4 [20]): 2.89 µM
- IC50 (Vero [21]): > 90 µM
- IC50 (Vero [22]): > 90 µM
- IC50 (Vero [23]): > 22 µM
- IC50 (Vero [24]): > 90 µM
- IC50 (Vero [25]): > 22 µM
- IC50 (Vero [26]): > 90 µM
- IC50 (Vero [27]): > 90 µM
- IC50 (Vero [28]): > 90 µM
- IC50 (MT4 [29]): 0.18 µM
- IC50 (E6SM [30]): > 135 µM
- IC50 [31]: 22.6 µM
